This is an account of results in ChEMBL document CHEMBL3526053, “Species-dependent uptake of glycylsarcosine but not oseltamivir in Pichia pastoris expressing the rat, mouse, and human intestinal peptide transporter PEPT1” (Drug Metab Dispos, 2012).

Holding throughout (assay type): ADME
The target in data set [1] is T1, Solute carrier family 15 member 1 (Homo sapiens, UniProt P46059).
T1 sequence (P46059 whole entry): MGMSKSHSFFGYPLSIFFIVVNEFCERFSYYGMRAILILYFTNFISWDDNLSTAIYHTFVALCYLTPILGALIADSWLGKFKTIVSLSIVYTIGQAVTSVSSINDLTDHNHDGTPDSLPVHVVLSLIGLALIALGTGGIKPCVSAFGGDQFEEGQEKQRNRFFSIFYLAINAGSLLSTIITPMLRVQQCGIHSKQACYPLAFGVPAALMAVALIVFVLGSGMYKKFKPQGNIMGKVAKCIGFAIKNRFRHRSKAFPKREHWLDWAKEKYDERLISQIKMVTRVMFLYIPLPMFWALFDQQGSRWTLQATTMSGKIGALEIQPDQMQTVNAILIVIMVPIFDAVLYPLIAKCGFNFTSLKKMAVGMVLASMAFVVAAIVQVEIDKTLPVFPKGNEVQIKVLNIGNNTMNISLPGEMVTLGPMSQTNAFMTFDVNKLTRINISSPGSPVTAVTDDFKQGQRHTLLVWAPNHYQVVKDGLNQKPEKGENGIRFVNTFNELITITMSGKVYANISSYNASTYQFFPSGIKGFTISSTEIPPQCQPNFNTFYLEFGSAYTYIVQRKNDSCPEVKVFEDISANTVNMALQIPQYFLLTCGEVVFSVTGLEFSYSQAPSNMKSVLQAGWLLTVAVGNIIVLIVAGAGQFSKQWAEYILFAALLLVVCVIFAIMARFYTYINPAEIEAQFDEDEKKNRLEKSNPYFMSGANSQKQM
Kind of data set: Drug uptake in Pichia pastoris GS115 expressing human recombinant PEPT1 at 5 uM after 30s by dual-channel liquid scintillation counting analysis in presence of elacridar relative to control. Conditions: 0.5 min. The method in brief: (§1)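 [3H]GlySar 5.0 µM final, 30-s uptake at 24°C in 100 mM potassium phosphate pH 6.5, with or without a potential inhibitor at 10 mM. Cells are methanol-induced transformants. Values are vector-subtracted and expressed as percent of buffer control. Mean ± SE (n=3). ANOVA with Dunnett's test.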

Data set [2] has as its target T2, Solute carrier family 15 member 1 (Mus musculus, UniProt Q9JIP7).
T2 sequence (Q9JIP7 whole entry): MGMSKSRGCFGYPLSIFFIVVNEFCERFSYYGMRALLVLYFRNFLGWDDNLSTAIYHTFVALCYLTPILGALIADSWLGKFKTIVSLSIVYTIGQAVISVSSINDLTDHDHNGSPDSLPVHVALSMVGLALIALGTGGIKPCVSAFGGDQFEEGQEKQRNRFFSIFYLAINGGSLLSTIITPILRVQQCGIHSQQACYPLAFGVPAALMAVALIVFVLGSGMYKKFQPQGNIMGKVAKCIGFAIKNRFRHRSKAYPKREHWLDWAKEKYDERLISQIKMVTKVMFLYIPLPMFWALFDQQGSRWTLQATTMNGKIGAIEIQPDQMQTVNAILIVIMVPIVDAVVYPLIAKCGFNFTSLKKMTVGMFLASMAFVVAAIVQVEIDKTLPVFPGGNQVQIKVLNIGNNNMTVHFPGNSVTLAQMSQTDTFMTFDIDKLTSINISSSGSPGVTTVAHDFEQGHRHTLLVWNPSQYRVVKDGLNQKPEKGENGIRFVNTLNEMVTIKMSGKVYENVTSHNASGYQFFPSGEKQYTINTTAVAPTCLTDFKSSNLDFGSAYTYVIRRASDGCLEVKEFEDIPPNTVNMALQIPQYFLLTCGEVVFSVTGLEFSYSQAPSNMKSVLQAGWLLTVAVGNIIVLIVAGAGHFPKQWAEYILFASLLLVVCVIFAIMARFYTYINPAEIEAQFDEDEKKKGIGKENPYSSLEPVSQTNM
Kind of data set: Drug uptake in Pichia pastoris GS115 expressing mouse recombinant PEPT1 at 5 uM after 30s by dual-channel liquid scintillation counting analysis in presence of cephalothin relative to control. Conditions: 0.5 min. The procedure, abridged: as §1

Data set [3] deals with T3, Solute carrier family 15 member 1 (Rattus norvegicus, UniProt P51574).
T3 sequence (P51574 whole entry): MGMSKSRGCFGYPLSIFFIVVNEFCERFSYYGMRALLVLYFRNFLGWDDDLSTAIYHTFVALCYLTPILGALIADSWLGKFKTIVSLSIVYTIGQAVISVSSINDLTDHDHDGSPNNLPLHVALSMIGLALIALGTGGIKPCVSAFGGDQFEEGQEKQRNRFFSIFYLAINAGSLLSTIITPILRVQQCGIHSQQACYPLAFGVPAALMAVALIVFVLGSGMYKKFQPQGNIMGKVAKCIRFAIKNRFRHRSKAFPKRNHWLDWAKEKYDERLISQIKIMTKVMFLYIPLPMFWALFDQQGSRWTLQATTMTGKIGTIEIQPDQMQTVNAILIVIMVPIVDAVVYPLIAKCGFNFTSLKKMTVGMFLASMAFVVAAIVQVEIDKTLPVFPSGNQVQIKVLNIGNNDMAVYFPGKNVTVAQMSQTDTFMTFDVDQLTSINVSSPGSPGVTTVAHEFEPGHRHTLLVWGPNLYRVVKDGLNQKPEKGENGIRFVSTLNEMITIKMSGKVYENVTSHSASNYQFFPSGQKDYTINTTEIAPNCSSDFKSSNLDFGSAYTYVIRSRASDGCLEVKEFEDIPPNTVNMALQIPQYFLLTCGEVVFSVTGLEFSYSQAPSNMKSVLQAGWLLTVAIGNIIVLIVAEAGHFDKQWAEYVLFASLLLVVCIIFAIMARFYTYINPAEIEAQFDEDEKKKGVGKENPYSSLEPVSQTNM
Kind of data set: Drug uptake in Pichia pastoris GS115 expressing rat recombinant PEPT1 at 5 uM after 30s by dual-channel liquid scintillation counting analysis in presence of GlyPro relative to control. To be noted: in vivo, 0.5 min. The method in brief: as §1

Data set [4] addresses T3, Solute carrier family 15 member 1. Kind of data set: Drug uptake in Pichia pastoris GS115 expressing rat recombinant PEPT1 at 5 uM after 30s by dual-channel liquid scintillation counting analysis in presence of cephradine relative to control. To be noted: 0.5 min. The procedure, abridged:
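Rat PEPT1 (pPIC3.5K-rPept1) in GS115 His+Mut+ transformant, methanol-induced 20-24 hr in BMMY at 30°C, washed into 100 mM potassium phosphate pH 6.5. [3H]GlySar final 5.0 µM with inhibitor at 10 mM, 30 sec at 24°C. Counts taken by liquid scintillation after 24 hr standing. Values are vector-subtracted and given as % of buffer control. Mean ± SE, n=3.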

Data set [5] has as its target T1, Solute carrier family 15 member 1. The experiment in a line: Drug uptake in Pichia pastoris GS115 expressing human recombinant PEPT1 at 5 uM after 30s by dual-channel liquid scintillation counting analysis in presence of GlyPro relative to control. To be noted: 0.5 min. The method in brief: as §1
Data set [6] addresses T2, Solute carrier family 15 member 1. The experiment in a line: Drug uptake in Pichia pastoris GS115 expressing mouse recombinant PEPT1 at 5 uM after 30s by dual-channel liquid scintillation counting analysis in presence of cefazolin relative to control. Conditions: 0.5 min. The method in brief:
as §1

For `[3H]C(C(=O)O)N(C)C(=O)CN` (stereo unspecified), the Drug uptake came out at 100% in data set [1]; 85% in data set [2]; 0.6% in data set [3]; 23.4% in data set [4]; 3.9% in data set [5]; 87.4% in data set [6].
